Measured values taken from ChEMBL document CHEMBL1124818, “Synthesis and cardiac electrophysiological activity of aryl-substituted derivatives of the class III antiarrhythmic agent sematilide. Potential class I/III agents” (J Med Chem, 1990).
Values joined by “and” are separate entries in the source; they are usually repeats but may differ in a detail not shown here. Equal values may be shown once.

Assays:
[1] = Percent change from control value for Vmax at 100 uM of the compound.
How it was run: (§1)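 Microelectrode recording in Purkinje fibers; maximal depolarization rate (Vmax) measured at each test concentration, given as percent change from control, mean ± SEM; n per concentration may differ from APD experiments.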

[2] = Percent change from control value for Vmax at 10 uM of the compound.; how it was run: as §1
[3] = Percent change from control value for Vmax at 1 uM of the compound.; how it was run: as §1
[4] = Percent change from control value for Vmax at 30 uM of the compound.; how it was run: as §1
Cavia porcellus [5] = assay: Percent change in the mean time to first Ouabain-induced arrhythmia was determined in Guinea pig at a dose of 10 mg/kg; type: functional
How it was run: (§2)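 Anesthetized guinea pigs, tracheal cannulation with room-air respiration, right jugular cannulated; 5 min equilibration, test agent intravenous, then 10 min later ouabain 40 μg/kg iv bolus plus 10 μg/kg/min infusion until arrhythmia. Percent change in mean time to first arrhythmia (n = 4-6) versus vehicle control (n = 3-4).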

Canis familiaris [6] = organism: Canis familiaris; assay: Duration of action potential was determined in vitro in Canine Purkinje fibers at 100 uM concentration.; type: functional, Canis lupus familiaris, Purkinje fiber
How it was run: (§3)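 Microelectrode recording in Purkinje fibers; action potential duration at 95% repolarization measured at each test concentration and expressed as percent change from control, mean ± SEM over the stated number of experiments.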

Canis familiaris [7] = organism: Canis familiaris; assay: Duration of action potential was determined in vitro in Canine Purkinje fibers at 10 uM concentration.; type: functional, Canis lupus familiaris, Purkinje fiber; how it was run: as §3
Canis familiaris [8] = organism: Canis familiaris; assay: Duration of action potential was determined in vitro in Canine Purkinje fibers at 1 uM concentration.; type: functional, Canis lupus familiaris, Purkinje fiber; how it was run: as §3
Canis familiaris [9] = organism: Canis familiaris; assay: Duration of action potential was determined in vitro in Canine Purkinje fibers at 30 uM concentration.; type: functional, Canis lupus familiaris, Purkinje fiber; how it was run: as §3
[10] = Percent change from control value for Vmax at 0.1 uM of the compound.; how it was run: as §1
Canis familiaris [11] = organism: Canis familiaris; assay: Duration of action potential was determined in vitro in Canine Purkinje fibers at 0.1 uM concentration.; type: functional, Canis lupus familiaris, Purkinje fiber; how it was run: as §3
Canis familiaris [12] = organism: Canis familiaris; assay: Duration of action potential in vitro against Canine Purkinje fibers; at 1 uM concentration; type: functional, Canis lupus familiaris, Purkinje fiber; how it was run: as §3
Canis familiaris [13] = organism: Canis familiaris; assay: Duration of action potential in vitro against Canine Purkinje fibers; at 100 uM concentration.; type: functional, Canis lupus familiaris, Purkinje fiber; how it was run: as §3
Canis familiaris [14] = organism: Canis familiaris; assay: Duration of action potential in vitro against Canine Purkinje fibers; at 10 uM concentration.; type: functional, Canis lupus familiaris, Purkinje fiber; how it was run: as §3
Canis familiaris [15] = organism: Canis familiaris; assay: Duration of action potential in vitro against Canine Purkinje fibers; at 30 uM concentration.; type: functional, Canis lupus familiaris, Purkinje fiber; how it was run: as §3
Canis familiaris [16] = assay: Antiarrhythmic efficacy in vivo against PES model; type: functional; details: Canis lupus familiaris, Heart
How it was run: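 Conscious dogs 3-8 days after occlusion/reperfusion infarction (Karagueuzian method); programmed electrical stimulation induced two control arrhythmias before dosing, VF ended by DC countershock and sustained VT by burst pacing. After intravenous drug, reinduction attempted; efficacy counted when SVT/VF not inducible; per-dog effective dose recorded, non-responders to cumulative 10 mg/kg unless noted.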

Cavia porcellus [17] = assay: Percent change in the mean time to first Ouabain-induced arrhythmia was determined in Guinea pig at a dose of 3 mg/kg; type: functional; how it was run: as §2
Canis familiaris [18] = assay: Antiarrhythmic efficacy in vivo against Harris model; type: functional; details: Canis lupus familiaris, Heart
How it was run: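 Conscious dogs studied 24 h after two-stage coronary occlusion infarction (Harris method), when ectopy exceeds 75%; test agent given intravenously. Efficacy counted as >30% decrease in ectopy; per-dog effective dose recorded, non-responders given cumulative 10 mg/kg unless otherwise noted.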

[19] = Percent change from control value for Vmax at 0.1 uM of the compound; how it was run: as §1
[20] = Percent change from control value for Vmax at 10 uM of the compound; how it was run: as §1
[21] = Percent change from control value for Vmax at 1 uM of the compound; how it was run: as §1
[22] = Percent change from control value for Vmax at 30 uM of the compound; how it was run: as §1
Canis familiaris [23] = organism: Canis familiaris; assay: Duration of action potential was determined in vitro in Canine Purkinje fibers at 0.1 uM concentration; type: functional, Canis lupus familiaris, Purkinje fiber; how it was run: as §3
Canis familiaris [24] = organism: Canis familiaris; assay: Duration of action potential was determined in vitro in Canine Purkinje fibers at 10 uM concentration; type: functional, Canis lupus familiaris, Purkinje fiber; how it was run: as §3
Canis familiaris [25] = organism: Canis familiaris; assay: Duration of action potential was determined in vitro in Canine Purkinje fibers at 1 uM concentration; type: functional, Canis lupus familiaris, Purkinje fiber; how it was run: as §3
Canis familiaris [26] = organism: Canis familiaris; assay: Duration of action potential was determined in vitro in Canine Purkinje fibers at 30 uM concentration; type: functional, Canis lupus familiaris, Purkinje fiber; how it was run: as §3
Canis familiaris [27] = organism: Canis familiaris; assay: Duration of action potential in vitro against Canine Purkinje fibers, at 10 uM concentration.; type: functional, Canis lupus familiaris, Purkinje fiber; how it was run: as §3
Canis familiaris [28] = organism: Canis familiaris; assay: Duration of action potential in vitro against Canine Purkinje fibers, at 30 uM concentration.; type: functional, Canis lupus familiaris, Purkinje fiber; how it was run: as §3
[29] = Percent change from control value for Vmax at 3 uM of the compound.; how it was run: as §1
Canis familiaris [30] = organism: Canis familiaris; assay: Duration of action potential in vitro against Canine Purkinje fibers; at 3 uM concentration; type: functional, Canis lupus familiaris, Purkinje fiber; how it was run: as §3
Cavia porcellus [31] = assay: Percent change in the mean time to first Ouabain-induced arrhythmia was determined in Guinea pig at 10 mg/kg dose; type: functional; how it was run: as §2
Canis familiaris [32] = organism: Canis familiaris; assay: Duration of action potential in vitro against Canine Purkinje fibers, at 100 uM concentration.; type: functional, Canis lupus familiaris, Purkinje fiber; how it was run: as §3
Canis familiaris [33] = organism: Canis familiaris; assay: Duration of action potential in vitro against Canine Purkinje fibers, at 3 uM concentration.; type: functional, Canis lupus familiaris, Purkinje fiber; how it was run: as §3

Row | SMILES | Delta Vmax [2] [%] | Delta Vmax [3] [%] | Delta Vmax [4] [%] | Change (Cavia porcellus [5]; dose 10 mg/kg) [%] | Delta APD95 (Canis familiaris [7]) [%] | Delta APD95 (Canis familiaris [8]) [%] | Delta APD95 (Canis familiaris [9]) [%] | Delta Vmax [10] [%] | Delta APD95 (Canis familiaris [11]) [%] | Delta APD95 (Canis familiaris [12]) [%] | ED50 (Canis familiaris [16]) [mg/kg] | also measured
1 | CCN(CC)CCN(C(=O)c1ccc(NS(C)(=O)=O)cc1)c1ccccc1.Cl | -12 | -3 | -20 | -9 | 52 | 18 | 38 | -4 | 4 |  |  | Delta Vmax [1]: -39%; Delta APD95 (Canis familiaris [6]): 45%
2 | CCN(CC)CC(NC(=O)c1ccc(NS(C)(=O)=O)cc1)c1ccccc1.Cl (stereo not given) | -13 | -2 | -34 | 61 |  |  |  | 6 | 4 | 21 |  | Delta Vmax [1]: -76%; Delta APD95 (Canis familiaris [13]): -20%; Delta APD95 (Canis familiaris [14]): -2%; Delta APD95 (Canis familiaris [15]): -12%
3 | CCN(CC)CCN(C(=O)c1ccc(NS(C)(=O)=O)cc1)c1c(C(C)C)cccc1C(C)C.Cl | -11 | 1 |  |  | 22 | 21 |  |  |  |  | 1 | Change (Cavia porcellus [17]): 22%; ED50 (Canis familiaris [18]): 10 mg/kg
4 | CCN(CC)CCN(C(=O)c1ccc(NS(C)(=O)=O)cc1)c1c(C)cccc1C.Cl | -3 | -2 | -6 | -8 | 30 | 10 | 40 | -4 | 7 |  |  | 
5 | CCN(CC)CCN(C(=O)c1ccc(NS(C)(=O)=O)cc1)c1cccc2ccccc12.Cl | -13 | -5 | -16 | -25 |  |  |  | 2 | 10 | 51 | 1 | Delta Vmax [1]: -42%; Change (Cavia porcellus [17]): 8%; Delta APD95 (Canis familiaris [13]): 26%; Delta APD95 (Canis familiaris [14]): 64% and 37%
6 | CCc1ccc(N(CCN(CC)CC)C(=O)c2ccc(NS(C)(=O)=O)cc2)cc1.Cl | 4 | 8 | -6 | 20 | 70 | 51 | 62 | 5 | 12 |  |  | 
7 | CCN(CC)CCN(C(=O)c1ccc(NS(C)(=O)=O)cc1)c1ccc(NS(C)(=O)=O)cc1 |  |  |  | 22 |  |  |  |  |  |  |  | Delta Vmax [19]: -4%; Delta Vmax [20]: -3%; Delta Vmax [21]: -2%; Delta Vmax [22]: -6%; Delta APD95 (Canis familiaris [23]): 7%; Delta APD95 (Canis familiaris [24]): 30%; Delta APD95 (Canis familiaris [25]): 10%; Delta APD95 (Canis familiaris [26]): 40%
8 | CCN(CC)C(CNC(=O)c1ccc(NS(C)(=O)=O)cc1)c1ccccc1 (stereo not given) | -12 | -4 | -15 | -13 |  |  |  | -4 | 11 | 40 |  | Delta APD95 (Canis familiaris [27]): 46%; Delta APD95 (Canis familiaris [28]): 52%
9 | CCN(CC)CCN(C(=O)c1ccc(NS(C)(=O)=O)cc1)c1ccc(Cl)cc1 | -8 | 2 | -20 | 18 | 64 | 34 | 60 | 3 | 9 |  |  | 
10 | CCN(CC)CCN(C(=O)c1ccc(NS(C)(=O)=O)cc1)c1ccc(OC)cc1.O=C(O)/C=C/C(=O)O | -3 | -3 | -8 | 15 | 82 | 35 | 66 | 0 | 8 |  |  | 
11 | CCN(CC)C(CNC(=O)c1ccc(NS(C)(=O)=O)cc1)c1cccc2ccccc12 (stereo not given) | -4 | -2 | -7 | 0 |  |  |  | 1 | 4 | 29 |  | Delta APD95 (Canis familiaris [27]): 34%; Delta APD95 (Canis familiaris [28]): 29%
12 | CCN(CC)CC(NC(=O)c1ccc(NS(C)(=O)=O)cc1)c1cccc2ccccc12 (stereo not given) |  | -20 |  |  |  |  |  | -3 | 14 | 10 | 1 | Change (Cavia porcellus [5]; dose 3 mg/kg, in the assay text read “3 mg/kg” for “10 mg/kg”): 70%; Delta APD95 (Canis familiaris [27]): -14%; ED50 (Canis familiaris [18]): 2 mg/kg
13 | O=C(NCC1CCCCN1)c1cc(OCC(F)(F)F)ccc1OCC(F)(F)F (stereo not given) [FLECAINIDE] | -30 | -6 |  |  |  |  |  | 2 | -3 | -15 | 1 | Delta Vmax [29]: -11%; Change (Cavia porcellus [17]): 51%; Delta APD95 (Canis familiaris [14]): -47%; Delta APD95 (Canis familiaris [30]): -35%; ED50 (Canis familiaris [18]): 1 mg/kg
14 | CCN(CC)CC(=O)Nc1c(C)cccc1C [LIDOCAINE] | 1 | 2 |  | 30 | -25 | -7 |  |  |  |  |  | 
15 | C=C[C@H]1CN2CC[C@H]1C[C@@H]2[C@@H](O)c1ccnc2ccc(OC)cc12 [QUINIDINE] |  | -1 | -23 |  | -4 | 4 | -17 | 0 | 2 |  | 1 | Change (Cavia porcellus [31]): 28%; Delta APD95 (Canis familiaris [6]): -14%; ED50 (Canis familiaris [18]): 10 mg/kg
16 | CCN(CC)CCNC(=O)c1ccc(NS(C)(=O)=O)cc1 [SEMATILIDE] | 0 | 0 |  |  |  |  |  | 2 | 0 | 6 | 1 | Delta Vmax [1]: 0%; Delta APD95 (Canis familiaris [32]): 66%; Delta APD95 (Canis familiaris [27]): 33%; Delta APD95 (Canis familiaris [28]): 51%; Delta APD95 (Canis familiaris [33]): 14%
